# Assay results gathered from unrelated publications.
# Protocols differ between the studies behind these lines.
# PROC: Vitamin K-dependent protein C (PROC, Homo sapiens, UniProt P04070)
# PFF0160c: Dihydroorotate dehydrogenase (quinone), mitochondrial (PFF0160c, Plasmodium falciparum, UniProt Q08210)
# PFF0160c E182D: Dihydroorotate dehydrogenase (quinone), mitochondrial (PFF0160c, Plasmodium falciparum, UniProt Q08210, E182D)
SMILES,target,assay,IC50 [nM]
O=C(CCCC(=O)N1CCN(C(=O)c2cc(Cc3n[nH]c(=O)c4ccccc34)ccc2F)CC1)NCCNC(=O)C1CC2C=CC1C2 (stereo not shown),"Poly [ADP-ribose] polymerase 1 (PARP1, Homo sapiens, UniProt P09874)","enzyme activity, inhibitor",10.1
COc1cc(Nc2ncc(F)c(Nc3ccc4c(n3)NC(=O)C(C)(C)O4)n2)cc(OC)c1OC,"cGMP-specific 3',5'-cyclic phosphodiesterase (PDE5A, Homo sapiens, UniProt O76074)","enzyme activity, inhibitor",316
CC[C@H]1NC(=O)[C@@H]2CSC(=N2)[C@@H](Cc2ccccc2)N(C)C(=O)[C@@H]2CCCN2C(=O)[C@H](C(C)C)N(C)C(=O)[C@H](Cc2ccccc2)OC(=O)[C@H](C)[C@@H](C)NC(=O)[C@@H]([C@@H](C)O)NC(=O)[C@@H](CC(C)C)N(C)C(=O)[C@@H]2CSC1=N2,PROC,"enzyme activity, inhibitor",79000
Cc1c(Cc2ccc(F)c(F)c2)c[nH]c1C(=O)NC(C)c1nc[nH]n1 (stereo not shown),PFF0160c,"enzyme activity, inhibitor, absorbance",> 100000
COc1ccc(C(=O)NCC(C)(C)c2nc(-c3ccc(Cl)c(O)c3)c(-c3ccncc3)[nH]2)cc1OCCN(C(C)C)C(C)C,PFF0160c,"enzyme activity, inhibitor, absorbance",> 10000
O=S(=O)(O)c1nc2ccccc2[nH]1,"racE (Bacillus subtilis, UniProt P94556, N75A)","enzyme activity, inhibitor, absorbance",890000
CCOC(=O)c1[nH]cc(Cc2cccc3ncoc23)c1C,PFF0160c,"enzyme activity, inhibitor, absorbance",100
CCc1nc2nc(C)cc(Nc3ccc4c(c3)OCCO4)n2n1,PFF0160c,"enzyme activity, inhibitor, absorbance",492
Cc1nc(C(C)NC(=O)c2[nH]cc(Cc3ccc(C(F)(F)F)nc3)c2C)c[nH]1 (stereo not shown),PFF0160c,"enzyme activity, inhibitor, absorbance",1300
Cc1nc(Nc2ccc(C(F)(F)F)cc2)c2c(C)noc2n1,PFF0160c,"enzyme activity, inhibitor, absorbance",68
Cc1cc(Nc2ccc(C)c(Cl)c2)n2nc(C(F)(F)F)nc2n1,PFF0160c,"enzyme activity, inhibitor, absorbance",29.1
Cc1c(C(=O)NC(C)c2nc[nH]n2)[nH]c(Cl)c1Cc1ccc(C(F)(F)F)nc1 (stereo not shown),PFF0160c,"enzyme activity, inhibitor, absorbance",> 100000
Cc1nc(NC2CCc3ccc(Br)cc3C2)c2c(C)noc2n1 (stereo not shown),PFF0160c,"enzyme activity, inhibitor, absorbance",22
CCc1ccccc1N=C1c2c(cccc2[N+](=O)[O-])C(=O)C1C(C)=O (stereo not shown),PFF0160c E182D,"enzyme activity, inhibitor, absorbance",384
Cc1nc(Nc2ccc(S(F)(F)(F)(F)F)cc2)c2c(C)noc2n1,PFF0160c,"enzyme activity, inhibitor, absorbance",36
COc1ccccc1C1CN(CCNC(=O)c2nc(C)c[nH]2)Cc2ccccc2O1 (stereo not shown),PFF0160c,"enzyme activity, inhibitor, absorbance",3010
CCOC(=O)c1ccc(OC(=O)CCCCCN=C(N)N)cc1,PROC,"enzyme activity, inhibitor",1400
CCCCCNC(=N)N/N=C/c1c[nH]c2ccc(OC)cc12,"5-hydroxytryptamine receptor 2A (HTR2A, Homo sapiens, UniProt P28223)","calcium signal, antagonist, fluorescence",1500
Cc1nc(NC2CCc3cc(Br)ccc3C2)c2c(C)noc2n1 (stereo not shown),PFF0160c,"enzyme activity, inhibitor, absorbance",530
Cc1cc(Nc2ccc3c(c2)CCC3)n2ncnc2n1,PFF0160c E182D,"enzyme activity, inhibitor, absorbance",> 10000
Cc1c(Cc2ccc(C(F)(F)F)nc2)c[nH]c1C(=O)NC(C)c1nc[nH]n1 (stereo not shown),PFF0160c,"enzyme activity, inhibitor, absorbance",> 100000
CN(C)S(=O)(=O)c1ccc(Sc2ccccc2)c(C(=O)N2CCCC(C(N)=O)C2)c1 (stereo not shown),PFF0160c,"enzyme activity, inhibitor, absorbance",3670
Cc1cc(C(C)NC(=O)c2[nH]cc(Cc3ccc(C(F)(F)F)nc3)c2C)n[nH]1 (stereo not shown),PFF0160c,"enzyme activity, inhibitor, absorbance",100
Cc1ccc(O)c([C@H](CCN(C(C)C)C(C)C)c2ccccc2)c1,"Kappa-type opioid receptor (OPRK1, Homo sapiens, UniProt P41145)","ligand displacement, radioligand",6710
Cc1noc2nc(C(F)(F)F)nc(Nc3ccc(S(F)(F)(F)(F)F)cc3)c12,PFF0160c,"enzyme activity, inhibitor, absorbance",250
CCNC(=O)c1ccc(-n2nc(C)cc2-c2ccccc2)cc1,PFF0160c,"enzyme activity, inhibitor, absorbance",740
Cc1nc(Nc2ccc(C(F)(F)F)nc2)c2c(C)noc2n1,PFF0160c,"enzyme activity, inhibitor, absorbance",150
Cc1cc(C(C)NC(=O)c2[nH]cc(-c3n[nH]c4cc(C(F)(F)F)ccc34)c2C)no1 (stereo not shown),PFF0160c,"enzyme activity, inhibitor, absorbance",> 100000
